High-throughput results as filed in PubChem BioAssay.
An excerpt weighted towards active compounds, which were near 5.3% of everything screened.
Mdm2 MdmX PPI: disrupts the human Mdm2-MdmX interaction. inhibition, % at 8 µM. 330,000 compounds, 3% hits. SaOS-2 split-luciferase Mdm2/MdmX complementation, luminescence;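 active = inhibition of at least 50% at 8 µM in the primary screen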
Target sequence (O15151 whole entry, looked up): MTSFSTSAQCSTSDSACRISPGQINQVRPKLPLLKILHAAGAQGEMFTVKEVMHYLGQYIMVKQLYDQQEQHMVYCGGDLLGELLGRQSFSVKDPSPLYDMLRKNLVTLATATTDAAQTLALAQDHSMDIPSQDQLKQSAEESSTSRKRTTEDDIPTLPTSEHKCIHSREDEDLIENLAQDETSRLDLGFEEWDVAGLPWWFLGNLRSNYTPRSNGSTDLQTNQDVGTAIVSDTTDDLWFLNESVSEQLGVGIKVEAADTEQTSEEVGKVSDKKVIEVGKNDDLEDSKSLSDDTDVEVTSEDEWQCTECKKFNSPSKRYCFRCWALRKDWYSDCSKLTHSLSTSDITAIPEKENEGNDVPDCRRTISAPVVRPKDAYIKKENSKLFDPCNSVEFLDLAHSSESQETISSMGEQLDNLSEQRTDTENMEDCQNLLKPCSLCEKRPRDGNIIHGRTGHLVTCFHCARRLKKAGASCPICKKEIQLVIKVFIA
Target sequence (Q00987 whole entry, looked up): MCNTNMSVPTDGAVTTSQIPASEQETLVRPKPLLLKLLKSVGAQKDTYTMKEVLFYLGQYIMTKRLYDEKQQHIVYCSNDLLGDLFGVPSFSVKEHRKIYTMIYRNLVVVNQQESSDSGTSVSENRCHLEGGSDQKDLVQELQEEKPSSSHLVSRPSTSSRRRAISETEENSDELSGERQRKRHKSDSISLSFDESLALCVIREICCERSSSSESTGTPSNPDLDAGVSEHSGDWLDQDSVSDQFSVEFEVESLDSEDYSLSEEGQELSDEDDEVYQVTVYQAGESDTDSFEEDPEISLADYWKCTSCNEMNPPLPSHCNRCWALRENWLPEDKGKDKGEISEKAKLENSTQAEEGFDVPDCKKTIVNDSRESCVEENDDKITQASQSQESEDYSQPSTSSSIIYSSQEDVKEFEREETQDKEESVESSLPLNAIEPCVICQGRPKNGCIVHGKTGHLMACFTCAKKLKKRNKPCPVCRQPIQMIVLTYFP
NLRP3 yeast inh: NALP3 inhibition in yeast | Yeast reconstituted NLRP3/ASC/caspase-1, beta-gal luminescence, 24 h | 330,000 compounds, 0.39% hits | inhibition, % at 10 µM;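 active = inhibition of 50% or more; inactive = inhibition below 50%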
Beta cell apopt: blocks beta cell apoptosis; protection from apoptosis, % (concentration not given with the values); 300,000 compounds, 0.8% hits; AID 435005; INS-1E cytokine-induced death, ATP luminescence, 48 h; percent of positive-control rescue, neutral wells zero;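 active = Every replicate reaches about 75%, or at least half do and their mean reaches it too, limit read from the data; inconclusive = At least half of replicates reach the limit but their mean does not; inactive = Under half of replicates reach the limit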;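 note: higher means more ATP so stronger rescue from cytokine killing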
T cruzi repl: blocks replication of Trypanosoma cruzi; T. cruzi beta-gal in NIH3T3, luminescence, 90 h; inhibition, % (concentration not given with the values); 300,000 compounds, 1.4% hits; AID 1885;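 active = mean inhibition across valid replicates above about 55%, limit read from the data; inconclusive = mean below that limit but half or more replicates reach it; inactive = mean below it, under half of replicates reach it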;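 note: signal also drops with host cell toxicity which is not excluded here; higher percent means less beta-gal luminescence so fewer parasites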
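System: NIH/3T3 fibroblasts plus reporter T. cruzi. Medium: DMEM plus 2% FBS. Probe or stimulus: 5000 reporter trypomastigotes per well. Compound: single 50 nL compound addition per well in DMSO. Incubation: co-culture of at least 90 h after 3 h attachment. Detection: GalScreen β-gal luminescence, detergent lysis, 60 min. Evaluation: parasite load inhibition, %.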
CSC inhib: cancer stem cell inhibition; cancer stem cell-like cells viability, luminescence; inhibition, % at 7.5 µM; 300,000 compounds, 1.1% hits; AID 2717; in the data active = inhibition above about 75%; inconclusive = no clear call, values can overlap the other calls; tested in HMLE shEcad cells
Calb FLC: affects C. albicans growth with fluconazole. C. albicans CaCi-2 (fluconazole-resistant clinical isolate) + fluconazole, Alamar Blue growth, 48 h. 300,000 compounds, 0.57% hits. AID 1979. growth inhibition, % (test concentration not listed);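 active = growth inhibition above about 58% in most replicates, limit read from the data, passing the limit was not always enough; inconclusive = exactly half the replicates above a set limit; inactive = most replicates below a set limit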;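 note: all wells also contain fluconazole at 8 µg/ml as a sub-toxic cotreatment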
Mdm2-MdmX conf: confirmation of human Mdm2/MdmX interaction inhibitors; 10,000 compounds, 55% hits; Mdm2-MdmX binding, luminescent assay; AID 489028; shares compounds with Mdm2 MdmX PPI; inhibition, % at 8 µM; in the data active = inhibition above about 40%
FLuc counter: full-length luciferase inhibition in Mdm2/MdmX counter-screen; SaOS-2 full-length luciferase counterscreen, luminescence; AID 504607; shares compounds with Mdm2 MdmX PPI; inhibition, % at 8 µM; 6,200 compounds, 77% hits;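 active = mean inhibition at 8 µM reaching about 37%, which flags the compound as non-specific, limit read from the data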;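 note: p53-null SaOS-2 cells with luciferase driven by a doxycycline-inducible promoter; compound on cells about two nights before reading with doxycycline added after day one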
Large screens that a line does not name were inactive (follow-up assays come after a bar, where shown).

O=C(Nc1ccc(Br)cc1)c1cc(-c2ccncc2)nc2ccccc12	Mdm2 MdmX PPI 62 (no result: T cruzi repl, Calb FLC) | Mdm2-MdmX conf 51 | FLuc counter 45
CCN1C(=O)[C@@H]2Cc3c([nH]c4ccccc34)C(c3ccc(OC)cc3)N2C1=S (some centres undefined)	Mdm2 MdmX PPI 73 | Mdm2-MdmX conf 58 | FLuc counter 58
Cc1nnnn1/C(=C\c1ccccc1)C(=O)OCC(=O)Nc1cccc(S(=O)(=O)N(C)C)c1	Mdm2 MdmX PPI 72 (no result: T cruzi repl, CSC inhib, Calb FLC) | Mdm2-MdmX conf inactive | FLuc counter inactive
O=C(COc1coc(CN2CCN(c3cccc(Cl)c3)CC2)cc1=O)NC1CCCC1	none (no result: Beta cell apopt)
CCN1CCN(CCC(=O)Nc2ccccc2C)CC1	none
Cc1cc(/C=N/n2cnnc2)c(C)n1-c1ccc(OCc2ccc(Cl)cc2Cl)cc1	Mdm2 MdmX PPI 73.6, Beta cell apopt 113.0, CSC inhib 103.1 | Mdm2-MdmX conf inactive
C/C(=C\C(=O)c1ccc(Cl)cc1)Nc1ccc(N2CCOCC2)cc1	none
Cn1c(Oc2ccc(Cl)cc2)c(C=O)c2ccccc21	Mdm2 MdmX PPI 50.1 | Mdm2-MdmX conf 41.4 | FLuc counter inactive
CCOc1ccccc1N1CC(C(=O)NCCOc2ccccc2OC)CC1=O (centres undefined)	none (no result: Beta cell apopt)
c1csc(CNc2ncnc3ccc(-c4ccoc4)cc23)c1	Mdm2 MdmX PPI 65 (no result: T cruzi repl, Calb FLC) | Mdm2-MdmX conf 66 | FLuc counter inactive
CN(C)c1ccc(-c2noc(C3CCN(S(=O)(=O)c4cccc(C(=O)O)c4)CC3)n2)cc1	none (no result: Beta cell apopt, CSC inhib)
CCOc1cc(CN2CCc3c([nH]c4ccccc34)C2)ccc1OC	none
NS(=O)(=O)c1ccc(NC(=O)c2cc(-c3cccs3)nc3ccccc23)cc1	Mdm2 MdmX PPI 87.0 | Mdm2-MdmX conf inactive
Nc1nnnn1/N=C/c1cc(Cl)cc(Cl)c1OCc1ccc(Cl)cc1Cl	Mdm2 MdmX PPI 81 | Mdm2-MdmX conf inactive
CCCCn1c(CN2CCN(c3cccc(Cl)c3)CC2)nc2c1c(=O)[nH]c(=O)n2C	Mdm2 MdmX PPI 53 | Mdm2-MdmX conf 62 | FLuc counter 57
CN(C)S(=O)(=O)c1ccc(NC(=O)c2cc(-c3cccs3)nc3ccccc23)cc1	Mdm2 MdmX PPI 64.0 | Mdm2-MdmX conf 61.8 | FLuc counter 53.0
COC(=O)Cn1cnc2c(Cl)nc(F)nc21	none (no result: NLRP3 yeast inh, Beta cell apopt, T cruzi repl, CSC inhib, Calb FLC)
COc1ccc(/C=N/NC(=O)c2cc(OC)c(OC)c(OC)c2)cc1CN1CCc2cc(OC)c(OC)cc2C1C (centres undefined)	none (no result: Beta cell apopt, CSC inhib)
COc1cc([N+](=O)[O-])cc(/C=N/NC(=O)C(C)Nc2ccccc2C)c1O (centres undefined)	Mdm2 MdmX PPI 51 | Mdm2-MdmX conf inactive | FLuc counter 67
Cc1ccc(SCCC(=O)N/N=C/c2cccnc2)cc1	none
COc1ccc2c3c([nH]c2c1)C1CC2C(CC(O)C(OC)C2CO)CN1CC3 (centres undefined)	none
O=S(=O)(Nc1nc2ccccc2nc1Nc1cccc(S(=O)(=O)N2CCCCC2)c1)c1ccccc1	Mdm2 MdmX PPI 82, CSC inhib 124 | Mdm2-MdmX conf 79 | FLuc counter 43
CCOC(=O)c1ccc(-n2ccnc2)c(NC(=O)c2ccc(C(C)(C)C)cc2)c1	T cruzi repl inconclusive
CN1CC(=O)N2C(c3ccc(Cl)cc3)c3[nH]c4ccccc4c3C[C@H]2C1=O (some centres undefined)	Mdm2 MdmX PPI 52 | Mdm2-MdmX conf inactive
O=C(NCCc1ccccc1)C1CCN(C2CCN(C(=O)CC3=CCCCC3)CC2)CC1	none
COc1ccc(CCNCc2ccccc2N2CCCC2)cc1	none
COc1ccccc1[C@H]1C(c2cccc(C)c2)=NN(c2ccccc2)[C@@H]1CO	Mdm2 MdmX PPI 56 (no result: NLRP3 yeast inh, Beta cell apopt, T cruzi repl, CSC inhib, Calb FLC) | Mdm2-MdmX conf inactive
CCOc1cc(/C=N/O)cc(Br)c1OCC	none
O=C(Nc1ccc(N2CCN(Cc3ccccc3F)CC2)cc1)c1ccc([N+](=O)[O-])o1	Mdm2 MdmX PPI 81, CSC inhib 103 | Mdm2-MdmX conf 69 | FLuc counter inactive
COc1ccc([C@H]2CC(=O)C=C(c3ccc4ncccc4c3)C2)cc1	none (no result: T cruzi repl, Calb FLC)
Cn1nnnc1Sc1ncnc2scc(-c3ccc4c(c3)OCO4)c12	Mdm2 MdmX PPI 71 (no result: T cruzi repl, CSC inhib, Calb FLC) | Mdm2-MdmX conf inactive
O=C(Nc1ccccc1O)c1ccc(NS(=O)(=O)c2cccc3cccnc23)cc1	Mdm2 MdmX PPI 77, CSC inhib inconclusive | Mdm2-MdmX conf inactive
CCOC(=S)SCC(=O)Nc1nc(-c2ccc(Br)cc2)cs1	Mdm2 MdmX PPI 84, CSC inhib 85 | Mdm2-MdmX conf 76 | FLuc counter 102
O=C(CSc1nc(-c2ccco2)cc(C(F)(F)F)n1)NCCc1ccccc1	Mdm2 MdmX PPI 72.9, Calb FLC 98.2 | Mdm2-MdmX conf 68.0 | FLuc counter inactive
C#CCn1c(S(=O)(=O)Cc2ccc(C)cc2)nc(-c2ccccc2)c1-c1ccccc1	Mdm2 MdmX PPI 94.6 | Mdm2-MdmX conf 81.3 | FLuc counter 54.6
COc1ccc(NC(=O)C2CCN(S(=O)(=O)c3ccc(OC)c(OC)c3)CC2)cc1	none
N#CC(C(=O)Nc1ccc(Cl)c(Cl)c1)=C1Nc2ccccc2N1	Mdm2 MdmX PPI 59 | Mdm2-MdmX conf inactive | FLuc counter 37
CCOC(=O)c1c(C)oc2c1c(C(c1cccnc1)N1CCOCC1)c(O)c1ccccc12 (centres undefined)	Mdm2 MdmX PPI 76, CSC inhib 83 | Mdm2-MdmX conf inactive
O=C(CCC(=O)N1CCOc2ccc(Cl)cc21)NCCCN1CCN(c2ccccc2F)CC1	none
O=C(N/N=C/c1coc2ccc(Cl)cc2c1=O)c1cc(O)cc(O)c1	none
Fc1cccc(Cc2noc(CN3CCOCC3)n2)c1	none
Cc1ccc(S(=O)(=O)CCC(=O)OCC(=O)N(C)CC(=O)Nc2ccc(F)cc2)cc1	none
O=C(NCC1CCCCC1)C1(CC2CC(c3cccc(Br)c3)=NO2)CCNCC1 (centres undefined)	Mdm2 MdmX PPI 78.7 (no result: Beta cell apopt) | Mdm2-MdmX conf inactive
CCOC(=O)c1cn(Cc2ccc(C)cc2)nn1	none
CCC(=O)NC(c1cccs1)c1ccc2cccnc2c1O (centres undefined)	Mdm2 MdmX PPI 82, Beta cell apopt 107, T cruzi repl 78, CSC inhib 106, Calb FLC 101 | Mdm2-MdmX conf 84 | FLuc counter inactive
CCN1C(=O)c2ccccc2Sc2ccc(C(=O)NCCCN3CCCCC3)cc21	Mdm2 MdmX PPI 51 | Mdm2-MdmX conf inactive
CN(C)S(=O)(=O)c1ccc(C(=O)N2CCN(C(=O)C3CCCO3)CC2)cc1 (centres undefined)	none (no result: Beta cell apopt, T cruzi repl, CSC inhib, Calb FLC)
C=CCC[C@@H](Cc1ccc(F)cc1)C(=O)OC[C@@H](Cc1c[nH]c2ccccc12)NC(=O)[C@@H](CC=C)CC(=O)NCCO	none (no result: Beta cell apopt, T cruzi repl, CSC inhib, Calb FLC)
